The source of these data is ChEMBL document CHEMBL4024747, “Design, Synthesis, and Biological Activities of Vibsanin B Derivatives: A New Class of HSP90 C-Terminal Inhibitors” (J Med Chem, 2017).

pIC50: −log10 of the molar value. The source made the active and inactive calls. The rule behind the calls is not given here. A value given as a limit tells only on which side of the number the result lay.

For one data set, the system named is A549. Put plainly: Antiproliferative activity against human A549 cells assessed as reduction in cell viability after 48 hrs by MTT assay. Particulars: A549, 48 h. Type of data set: functional, cell-based. A general note: Tetrazolium dyes change colour on reduction, which living cells bring about.
For another data set, the system named is SMMC-7721. In words: Antiproliferative activity against human SMMC7721 cells assessed as reduction in cell viability after 48 hrs by MTT assay. It counts as functional, cell-based. Particulars: SMMC-7721, 48 h.
The next data set concerns SW480. Put plainly: Antiproliferative activity against human SW480 cells assessed as reduction in cell viability after 48 hrs by MTT assay. It counts as functional, cell-based. The settings on record: SW480, 48 h.
The next data set deals with HL-60. In words: Antiproliferative activity against human HL60 cells assessed as reduction in cell viability after 48 hrs by MTT assay. Type of data set: functional, cell-based. The settings on record: HL-60, 48 h.
For another data set, the species on record is Oryctolagus cuniculus. In words: Inhibition of HSP90 in rabbit reticulocyte lysate assessed as decrease in HSP90-dependant refolding of firefly luciferase at 10 uM after 30 mins by luciferase gene based assay. In a few lines: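 Firefly luciferase heat-denatured at 41 °C for 10 min, then added with rabbit reticulocyte lysate to compounds at 10 μM. Renaturation at room temperature for 3 h; luciferin substrate added and luminescence read. Refolding expressed relative to DMSO; novobiocin at 500 μM as reference. Three independent experiments.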

Data set [1] concerns the target Luciferin 4-monooxygenase (Photinus pyralis) (UniProt P08659). Put plainly: Inhibition of firefly luciferase activity using luciferin substrate at 10 uM after 30 mins by luminescence assay.
Data set [2] can be described thus: Stability of compound in pH 7.4 PBS at 37 degreeC after 12 hrs by HPLC analysis. Type of data set: physicochemical. The settings on record: buffer, pH 7.4, 12 h. In a few lines:
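Solution stability determined by HPLC after incubation in PBS pH 7.4 at 37 °C for 12 h.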

In another data set the test system is MCF7. Put plainly: Antiproliferative activity against human MCF7 cells assessed as reduction in cell viability after 48 hrs by MTT assay. Type of data set: functional, cell-based. The settings on record: MCF7, 48 h.
A further data set relates to SK-BR-3. In words: Antiproliferative activity against human SKBR3 cells assessed as reduction in cell viability after 48 hrs by MTT assay. It counts as functional, cell-based. The settings on record: SK-BR-3, 48 h.
A further data set concerns BT-474. In words: Antiproliferative activity against human BT474 cells assessed as reduction in cell viability after 48 hrs by MTT assay. Type of data set: functional, cell-based. The settings on record: BT-474, 48 h.
A further data set deals with MDA-MB-468. Put plainly: Antiproliferative activity against human MDA-MB-468 cells assessed as reduction in cell viability after 48 hrs by MTT assay. Type of data set: functional, cell-based. The settings on record: MDA-MB-468, 48 h.
In the next data set the test system is AGS. In words: Antiproliferative activity against human AGS cells assessed as reduction in cell viability after 48 hrs by MTT assay. Type of data set: functional, cell-based.
The next data set concerns HepG2. In words: Antiproliferative activity against human HepG2 cells assessed as reduction in cell viability after 48 hrs by MTT assay. It counts as functional, cell-based. The settings on record: HepG2, 48 h.
The test system of a further data set is Huh-7. In words: Antiproliferative activity against human HuH7 cells assessed as reduction in cell viability after 48 hrs by MTT assay. Type of data set: functional, cell-based. Particulars: Huh-7, 48 h.
The next data set concerns BEAS-2B. In words: Cytotoxicity against human BEAS2B cells assessed as reduction in cell viability after 48 hrs by MTT assay. Type of data set: cell-based.
A further data set concerns HeLa. Put plainly: Antiproliferative activity against human HeLa cells assessed as reduction in cell viability after 48 hrs by MTT assay. Type of data set: functional, cell-based.
For a further data set, the species on record is Danio rerio. Put plainly: Toxicity in 3 days post fertilized zebrafish embryo assessed as changes in embryonic phenotypes at 4 to 16 uM after 12 hrs. Particulars: in vivo.

Chain of Luciferin 4-monooxygenase (Photinus pyralis) (P08659 whole entry): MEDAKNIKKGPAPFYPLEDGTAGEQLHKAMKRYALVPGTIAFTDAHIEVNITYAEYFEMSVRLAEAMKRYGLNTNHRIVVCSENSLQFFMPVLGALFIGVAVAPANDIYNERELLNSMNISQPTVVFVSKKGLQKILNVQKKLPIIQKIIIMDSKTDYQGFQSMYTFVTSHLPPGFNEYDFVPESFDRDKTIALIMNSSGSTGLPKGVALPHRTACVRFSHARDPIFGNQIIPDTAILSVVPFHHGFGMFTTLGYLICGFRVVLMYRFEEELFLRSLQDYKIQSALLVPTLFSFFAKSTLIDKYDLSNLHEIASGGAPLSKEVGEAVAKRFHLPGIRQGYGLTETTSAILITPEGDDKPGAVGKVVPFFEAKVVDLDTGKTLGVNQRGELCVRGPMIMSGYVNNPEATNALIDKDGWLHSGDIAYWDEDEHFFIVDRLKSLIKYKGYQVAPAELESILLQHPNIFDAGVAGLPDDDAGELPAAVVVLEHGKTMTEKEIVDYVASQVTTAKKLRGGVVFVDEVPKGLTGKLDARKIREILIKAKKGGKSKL

One may read the pIC50 as the negative decadic logarithm of the IC50, by convention in mol/L. By inhibition is commonly meant the change of the read-out against control, counted positive when it falls. For `CC(=O)O[C@]1(C)/C=C/C(=O)/C(CO)=C\C[C@](C)(CCC=C(C)C)/C=C/[C@H]1OC(=O)C=C(C)C`, the pIC50 is 5.50 in the data set with A549; 5.51 with SMMC-7721; 5.70 in the data set on SW480; 5.63 with HL-60; 5.63 in the data set on MCF7. Further, the inhibition in the data set filed under Oryctolagus cuniculus is less than 50%. Further, the inhibition entry in [1] was “inactive”. In addition, the Stability entry in data set [2] was “Stable”.

Regarding `CC(C)=CCC[C@]1(C)/C=C/[C@@H](OC(=O)C=C(C)C)[C@](C)(O)/C=C/C(=O)/C(CN2CCCC2)=C\C1`, the pIC50 with A549 was 6.74; with SMMC-7721, 6.85; in the data set on SW480 it was 6.51; in the data set with HL-60, 6.80; with MCF7, 6.66. Further, the inhibition in the data set filed under Oryctolagus cuniculus was less than 50%. For the same compound, the inhibition result in [1] was “inactive”.

For `CC(C)=CCC[C@]1(C)/C=C/[C@@H](OC(=O)C=C(C)C)[C@](C)(O)/C=C/C(=O)/C(CF)=C\C1`, the pIC50 with A549 was 6.21 to 6.85; with SMMC-7721, 6.21 to 6.85; with SK-BR-3, 6.48; in the data set on BT-474, 6.03; in the data set on MDA-MB-468, 6.51; with SW480, 6.21 to 6.85. Moreover, the pIC50 in the data set on AGS is 6.13; with HepG2, 6.07; with Huh-7, 6.27; in the data set with BEAS-2B, 6.11; in the data set on HL-60 it was 6.21 to 6.85; in the data set with HeLa, 6.06. Also, in the data set on MCF7, the pIC50 was 6.62. Further, in the data set filed under Oryctolagus cuniculus, the inhibition entry was “Active”. Besides, in data set [1], the inhibition entry was “inactive”. Also, the Activity result in the data set filed under Danio rerio is listed as “Toxic”.

`C=C1/C=C/C(=O)/C(CO)=C\C[C@](C)(CCC=C(C)C)/C=C/[C@H]1OC(=O)C=C(C)C`: the pIC50 was 5.51 in the data set with A549; 5.37 in the data set with SMMC-7721; 5.53 with SW480; 5.55 with HL-60; 5.56 in the data set on MCF7. For the same compound, in the data set filed under Oryctolagus cuniculus, the inhibition result was “Active”. For the same compound, the inhibition result in [1] was “inactive”. Moreover, the Stability entry in data set [2] is “Stable”.

For `CC(C)=CCC[C@]1(C)/C=C/[C@@H](OC(=O)C=C(C)C)[C@](C)(O)/C=C/C(=O)/C(CCl)=C\C1`, the negative-log IC50 (pIC50) was 6.82 in the data set with A549; 6.08 in the data set with SMMC-7721; 6.41 in the data set on SW480; 6.80 with HL-60; 6.21 with MCF7. Further, the inhibition entry in the data set listed under Oryctolagus cuniculus is “Active”. For the same compound, the inhibition entry in data set [1] is “inactive”.

Turning to `CC(=O)O[C@@H]1/C=C/[C@@](C)(CCC=C(C)C)C/C=C(/CO)C(=O)/C=C/[C@@]1(C)O`, the pIC50 is 5.06 in the data set with A549; 5.01 in the data set on SMMC-7721; 5.31 in the data set on SW480; 5.30 in the data set on HL-60; 5.10 in the data set with MCF7.

With `CC(=O)OC/C1=C/C[C@](C)(CCC=C(C)C)/C=C/[C@@H](OC(=O)C=C(C)C)[C@](C)(O)/C=C/C1=O`, the pIC50 is 5.33 to 5.53 in the data set with A549; 5.33 to 5.53 in the data set on SMMC-7721; 5.33 to 5.53 with SW480; 5.33 to 5.53 with HL-60; 5.35 with MCF7.

With `CC(C)=CCC[C@]1(C)/C=C/[C@@H](OC(=O)C=C(C)C)[C@](C)(O)/C=C/C(=O)/C(CN=[N+]=[N-])=C\C1`, the pIC50 in the data set on A549 is 5.76; in the data set on SMMC-7721 it was 5.51; in the data set with SW480 it was 5.37; in the data set on HL-60, 6.04; in the data set on MCF7 it was 5.31.

In the case of `CSC(=S)OC/C1=C/C[C@](C)(CCC=C(C)C)/C=C/[C@@H](OC(=O)C=C(C)C)[C@](C)(O)/C=C/C1=O`, the negative logarithm of the IC50 (pIC50) is 6.42 in the data set on A549; 6.14 with SMMC-7721; 6.41 in the data set with SW480; 6.74 in the data set with HL-60; 6.05 with MCF7.

For the compound `CC(C)=CCC[C@]1(C)/C=C/[C@@H](OC(=O)C=C(C)C)[C@](C)(O)/C=C/C(=O)/C(CO[Si](C)(C)C(C)(C)C)=C\C1`, the pIC50 in the data set with A549 is 5.38; in the data set with SMMC-7721, 5.40; with SW480, 5.47; with HL-60, 5.56; in the data set with MCF7 it was 5.22.

Consider `CC(C)=CCC[C@]1(C)/C=C/[C@@H](OC(=O)c2ccccc2)[C@](C)(O)/C=C/C(=O)/C(CO)=C\C1`, for which the pIC50 in the data set with A549 is 4.80; with SMMC-7721 it was 4.69; with SW480, 4.99; with HL-60, 4.65; in the data set with MCF7 it was 4.57.

Take `CC(C)=CCC[C@]1(C)/C=C/[C@@H](OC(=O)C=C(C)C)[C@](C)(O)/C=C/C(=O)/C(C(=O)O)=C\C1`: the pIC50 in the data set with A549 is less than 5.00; in the data set on SMMC-7721, less than 5.00; in the data set with SW480, less than 5.00; with HL-60 it was less than 5.00; in the data set on MCF7, 4.79.

With `CC(C)=CCC[C@]1(C)/C=C/[C@@H](OC(=O)C(C)C)[C@](C)(O)/C=C/C(=O)/C(CO)=C\C1`, the pIC50 with A549 is 4.97; with SMMC-7721, 4.98; in the data set on SW480, 5.07; in the data set on HL-60, 5.40; with MCF7, 4.93.

In the case of `CC(C)=CCC[C@](C)(/C=C/[C@@H](OC(=O)C=C(C)C)[C@](C)(O)/C=C/C(=O)/C=C/N1CCOCC1)CC=O`, the pIC50 in the data set with A549 was 5.06; in the data set on SMMC-7721, 5.13; with SW480, 5.01; in the data set on HL-60, 5.39; in the data set on MCF7 it was 4.91.

`CC(C)=CCC[C@]1(C)/C=C/[C@@H](OC(=O)C=C(C)C)[C@](C)(O)CCC(=O)/C(CO)=C\C1`: the pIC50 in the data set on A549, in the data set on SMMC-7721, with SW480, in the data set on HL-60 and in the data set on MCF7 was less than 4.40 throughout.

For the compound `CC(C)=CCC[C@]1(C)/C=C/[C@@H](OC(=O)C=C(C)C)[C@](C)(O)/C=C/C(=O)/C(C(=O)N(C(C)C)C(C)C)=C\C1`, the pIC50 with A549 was 4.87; in the data set on SMMC-7721, 4.77; in the data set with SW480, 4.80; in the data set on HL-60 it was 4.90; in the data set on MCF7, 4.77.

In the case of `CC(C)=CCC[C@]1(C)/C=C/[C@@H](OC(=O)C=C(C)C)[C@](C)(O)/C=C/[C@@H](O)/C(CO)=C\C1`, the pIC50 with A549 is 4.73; with SMMC-7721, 4.79; in the data set with SW480, 4.71; in the data set with HL-60, 4.80; in the data set on MCF7, 4.76.

`CO/N=C/C1=C/C[C@](C)(CCC=C(C)C)/C=C/[C@@H](OC(=O)C=C(C)C)[C@](C)(O)/C=C/C1=O`: the pIC50 in the data set with A549 was 5.46; in the data set with SMMC-7721 it was 5.46; with SW480, 5.58; in the data set on HL-60 it was 5.32; in the data set with MCF7, 5.60.

Consider `CC(C)=CCC[C@]1(C)/C=C/[C@@H](OC(=O)C=C(C)C)[C@](C)(O)/C=C/C(=O)/C(CN(C(C)C)C(C)C)=C\C1`, for which the negative logarithm of the IC50 (pIC50) is 6.19 with A549; 6.47 with SMMC-7721; 6.12 in the data set on SW480; 6.13 in the data set on HL-60; 6.11 in the data set on MCF7.

In the case of `CC(C)=CCC[C@]1(C)/C=C/[C@@H](OC(=O)C=C(C)C)[C@](C)(O)/C=C/C(=O)/C(COC(=O)c2ccc([N+](=O)[O-])cc2)=C\C1`, the pIC50 is 5.88 in the data set on A549; 5.59 with SMMC-7721; 6.24 in the data set on SW480; 6.08 in the data set with HL-60; 6.17 in the data set on MCF7.

Consider `CO[C@]1(C)/C=C/C(=O)/C(CO)=C\C[C@](C)(CCC=C(C)C)/C=C/[C@H]1OC(=O)C=C(C)C`, for which the pIC50 in the data set on A549 is 4.84; in the data set on SMMC-7721, 4.80; in the data set on SW480 it was 4.82; in the data set on HL-60, 4.84; in the data set on MCF7, 4.85.
